Test results from ChEMBL document CHEMBL3632584, “Further Optimization and Evaluation of Bioavailable, Mixed-Efficacy μ-Opioid Receptor (MOR) Agonists/δ-Opioid Receptor (DOR) Antagonists: Balancing MOR and DOR Affinities” (J Med Chem, 2015).
Activity calls are given as the source filed them.

Experiments:
[1] = biological target: Delta-type opioid receptor (Rattus norvegicus) (UniProt P33533); experiment: Agonist activity at rat delta-opioid receptor expressed in C6 cell membrane assessed as [35S]GTPgammaS binding for 1 hr by liquid scintillation counting analysis relative to 10 uM DPDPE; assay type: functional, cell membranes
Chain of Delta-type opioid receptor (Rattus norvegicus) (P33533 whole entry): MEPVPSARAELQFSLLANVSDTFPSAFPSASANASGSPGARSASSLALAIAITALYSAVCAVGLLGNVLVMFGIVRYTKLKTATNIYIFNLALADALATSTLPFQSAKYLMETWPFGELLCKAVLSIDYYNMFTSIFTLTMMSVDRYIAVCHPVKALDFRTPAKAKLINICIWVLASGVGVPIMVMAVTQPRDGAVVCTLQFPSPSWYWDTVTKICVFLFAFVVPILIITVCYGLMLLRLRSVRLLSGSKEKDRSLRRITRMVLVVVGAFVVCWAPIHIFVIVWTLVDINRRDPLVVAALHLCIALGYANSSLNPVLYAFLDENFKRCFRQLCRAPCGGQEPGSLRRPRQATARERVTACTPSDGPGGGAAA

[2] = biological target: T1, Kappa-type opioid receptor (Homo sapiens, UniProt P41145); experiment: Agonist activity at human kappa-opioid receptor expressed in CHO cell membrane assessed as [35S]GTPgammaS binding for 1 hr by liquid scintillation counting analysis; assay type: functional, cell membranes
T1 sequence (P41145 whole entry): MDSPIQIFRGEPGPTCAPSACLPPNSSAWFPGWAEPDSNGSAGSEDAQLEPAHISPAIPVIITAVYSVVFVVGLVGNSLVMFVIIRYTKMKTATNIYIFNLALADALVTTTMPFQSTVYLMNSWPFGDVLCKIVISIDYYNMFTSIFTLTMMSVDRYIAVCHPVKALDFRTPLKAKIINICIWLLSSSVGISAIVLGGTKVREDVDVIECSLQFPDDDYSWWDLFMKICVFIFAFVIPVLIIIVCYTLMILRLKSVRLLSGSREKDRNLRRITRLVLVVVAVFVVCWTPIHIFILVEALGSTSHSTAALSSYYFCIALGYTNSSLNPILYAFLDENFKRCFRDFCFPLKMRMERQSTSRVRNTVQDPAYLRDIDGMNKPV

Rattus norvegicus = species on record: Rattus norvegicus; experiment: Selectivity ratio, ratio of Ki for rat delta-opioid receptor to Ki for rat mu-opioid receptor
In short: (§1)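 Competition for 0.2 nM [3H]diprenorphine in membranes (20 µg protein) from C6 cells with rat MOR or DOR, or CHO cells with human KOR. 50 mM Tris-HCl pH 7.4, 1 h at room temperature, then GF/C filtration, five buffer washes, scintillation counting. Nonspecific binding set with 10 µM naloxone. Ki from logistic fit. Mean ± S.E.M., ≥3 assays in duplicate. DOR/MOR ratio taken from the Ki values.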

[3] = biological target: Mu-type opioid receptor (Rattus norvegicus) (UniProt P33535); experiment: Agonist activity at rat mu-opioid receptor expressed in C6 cell membrane assessed as [35S]GTPgammaS binding for 1 hr by liquid scintillation counting analysis relative to 10 uM DAMGO; assay type: functional, cell membranes
Chain of Mu-type opioid receptor (Rattus norvegicus) (P33535 whole entry): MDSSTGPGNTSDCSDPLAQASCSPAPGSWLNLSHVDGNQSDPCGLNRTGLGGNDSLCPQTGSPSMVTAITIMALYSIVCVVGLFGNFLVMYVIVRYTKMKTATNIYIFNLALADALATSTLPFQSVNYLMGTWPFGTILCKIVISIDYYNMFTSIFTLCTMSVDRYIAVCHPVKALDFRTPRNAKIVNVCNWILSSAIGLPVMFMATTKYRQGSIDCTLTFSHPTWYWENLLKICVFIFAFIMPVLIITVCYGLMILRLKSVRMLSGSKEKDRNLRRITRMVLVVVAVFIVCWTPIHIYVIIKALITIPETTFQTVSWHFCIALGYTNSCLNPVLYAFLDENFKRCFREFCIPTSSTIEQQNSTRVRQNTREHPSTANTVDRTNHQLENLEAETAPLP

Mu-type opioid receptor [4] = biological target: T2, Mu-type opioid receptor (Rattus norvegicus, UniProt P33535); experiment: Agonist activity at rat mu-opioid receptor expressed in C6 cell membrane assessed as [35S]GTPgammaS binding for 1 hr by liquid scintillation counting analysis; assay type: functional, cell membranes
T2 sequence (P33535 whole entry): as above

Mu-type opioid receptor [5] = biological target: T2, Mu-type opioid receptor; experiment: Displacement of [3H]diprenorphine from rat mu-opioid receptor expressed in C6 cell membrane for 1 hr by liquid scintillation counting analysis; assay type: cell membranes
[6] = biological target: T1, Kappa-type opioid receptor; experiment: Displacement of [3H]diprenorphine from human kappa-opioid receptor expressed in CHO cell membrane for 1 hr by liquid scintillation counting analysis; assay type: cell membranes; in short: as §1
[7] = biological target: T3, Delta-type opioid receptor (Rattus norvegicus, UniProt P33533); experiment: Displacement of [3H]diprenorphine from rat delta-opioid receptor expressed in C6 cell membrane for 1 hr by liquid scintillation counting analysis; assay type: cell membranes
T3 sequence (P33533 whole entry): as the sequence (P33533 whole entry) above

[8] = biological target: T3, Delta-type opioid receptor; experiment: Agonist activity at rat delta-opioid receptor expressed in C6 cell membrane assessed as [35S]GTPgammaS binding for 1 hr by liquid scintillation counting analysis; assay type: functional, cell membranes
Mus musculus [9] = experiment: Antinociceptive activity in C57BL/6 mouse assessed as tail withdrawal latency time at 10 mg/kg, ip measured after 30 mins by warm water tail withdrawal assay; assay type: functional
[10] = biological target: T1, Kappa-type opioid receptor; experiment: Agonist activity at human kappa-opioid receptor expressed in CHO cell membrane assessed as [35S]GTPgammaS binding for 1 hr by liquid scintillation counting analysis relative to 10 uM U69593; assay type: functional, cell membranes
Mus musculus [11] = experiment: Antinociceptive activity in C57BL/6 mouse assessed as tail withdrawal latency upto 10 mg/kg, ip measured after 30 mins by warm water tail withdrawal assay; assay type: functional, organism-based
Plasma = experiment: Stability in C57BL/6 mouse plasma after 30 mins; assay type: ADME, cell-free; details: 0.5 h
Mus musculus [12] = experiment: Antinociceptive activity in ip dosed C57BL/6 mouse assessed as tail withdrawal latency pretreated with 1 mg/kg naltrexone for 30 mins measured 30 mins after drug challenge by warm water tail withdrawal assay; assay type: functional; details: C57BL/6, Tail
In short: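 Male C57BL/6 mice pretreated ip with 1 mg/kg naltrexone or saline 30 min before cumulative ip dosing to 3.2, 10 and 32 mg/kg. Tail withdrawal latency from 50 °C water, 20 s cutoff, read 30 min after each dose. ED50 from the dose-response.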

Mus musculus [13] = experiment: Antinociceptive activity in ip dosed C57BL/6 mouse assessed as tail withdrawal latency measured 30 mins after drug challenge by warm water tail withdrawal assay; assay type: functional; details: for ED50: C57BL/6, Tail, 0.5 h
Mus musculus [14] = experiment: Antinociceptive activity in C57BL/6 mouse assessed as time duration of action at 10 mg/kg, ip measured after 30 mins by warm water tail withdrawal assay; assay type: functional
In short: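 Male C57BL/6 mice given a single 10 mg/kg ip dose. Tail withdrawal from 50 °C water, 20 s cutoff, measured at varying times after dosing to follow duration of action. n=6.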

Compound | Activity [1] | EC50 ([2]; read-out: EC50) | Ratio Ki (Rattus norvegicus) | Activity [3] | EC50 (Mu-type opioid receptor [4]; read-out: EC50) | Ki (Mu-type opioid receptor [5]) | Ki [6] | Ki [7] | EC50 ([8]; c6) | Time (Mus musculus [9]) | Activity [10] | EC50 (Mu-type opioid receptor [4]; c6) | EC50 ([2]; cho) | Activity (Mus musculus [11]) | Stability (Plasma) | EC50 ([8]; read-out: EC50) | ED50 (Mus musculus [12]) | Activity (Mus musculus [13]) | ED50 (Mus musculus [13]) | Time (Mus musculus [14])
CC(=O)N1CC[C@@H](NC(=O)[C@@H](N)Cc2c(C)cc(O)cc2C)c2cc(CC3Cc4ccccc4C3)ccc21 | inactive | 610 nM | 9 | 84% | 0.56 nM | 0.05 nM | 12 nM | 0.44 nM | Not Active | 11 s | 60% |  |  |  |  |  |  |  |  | 
CC(=O)N1CC[C@@H](NC(=O)[C@@H](N)Cc2c(C)cc(O)cc2C)c2cc(CC3CCc4ccccc43)ccc21 (mixture of isomers) |  |  |  | 39% | 15 nM | 0.03 nM | 15 nM | 0.84 nM | Not Active |  | 26% |  |  |  |  |  |  |  |  | 
Cc1cc(O)cc(C)c1C[C@H](N)C(=O)N[C@@H]1CCCc2ccc(CC3CCCCC3)cc21 | inactive | 350 nM | 117 | inactive |  |  | 20 nM | 14 nM | Not Active |  | 25% | Not Active |  |  |  |  |  |  |  | 
Cc1cc(O)cc(C)c1C[C@H](N)C(=O)N[C@@H]1CCCc2ccc(Cc3ccccc3)cc21 |  |  |  | 64% | 2.9 nM | 0.045 nM | 19 nM | 4 nM | Not Active | 14 s |  |  | Not Active |  |  |  |  |  |  | 
Cc1cc(O)cc(C)c1C[C@H](N)C(=O)N[C@@H]1CCCc2ccc(Cc3ccc4ccccc4c3)cc21 |  |  |  | 72% | 4.4 nM | 0.06 nM | 92 nM | 12 nM | Not Active |  |  |  | Not Active | inactive |  |  |  |  |  | 
CC(=O)N1CC[C@@H](NC(=O)[C@@H](N)Cc2c(C)cc(O)cc2C)c2cc(Cc3cccc4ccccc34)ccc21 | inactive |  | 22 | 70% | 0.48 nM | 0.06 nM | 4.3 nM | 1.3 nM | Not Active |  | inactive |  | Not Active | inactive | Stable |  |  |  |  | 
CC(=O)N1CC[C@@H](NC(=O)[C@@H](N)Cc2c(C)cc(O)cc2C)c2cc(CC3CCCCC3)ccc21 | 26% | 240 nM | 11 | 70% | 0.61 nM | 0.03 nM | 8.4 nM | 0.32 nM |  |  | 33% |  |  | inactive |  | 14 nM |  |  |  | 
CC(=O)N1CC[C@@H](NC(=O)[C@@H](N)Cc2c(C)cc(O)cc2C)c2cc(Cc3ccccc3)ccc21 | 26% | > 1300 nM | 14 | 76% | 6 nM | 0.13 nM | 87 nM | 1.8 nM |  |  | 29% |  |  | inactive |  | 68 nM |  |  |  | 
Cc1cc(O)cc(C)c1C[C@H](N)C(=O)N[C@@H]1CCNc2ccc(Cc3ccc4ccccc4c3)cc21 | inactive |  |  | 96% |  |  |  |  |  | 10 s | inactive |  |  |  |  |  |  |  |  | 
CC(=O)N1CC[C@@H](NC(=O)[C@@H](N)Cc2c(C)cc(O)cc2C)c2cc(Cc3ccc4ccccc4c3)ccc21 | inactive |  | 6 | 87% | 0.93 nM | 0.04 nM | 48 nM | 0.23 nM | Not Active |  | inactive |  | Not Active |  | Stable |  | 15.1 mg/kg | Dose-dependent effect | 4.72 mg/kg | >3 h
CN1CC[C@]23c4c5ccc(O)c4O[C@H]2[C@@H](O)C=C[C@H]3[C@H]1C5 [MORPHINE] |  |  |  |  |  |  |  |  |  |  |  |  |  |  |  |  |  |  | 4.73 mg/kg | 
Cc1cc(O)cc(C)c1C[C@H](N)C(=O)N[C@@H]1CCCc2ccc(Cc3cccc4ccccc34)cc21 | inactive |  | 13 | 58% | 14 nM | 0.39 nM | 63 nM | 5 nM | Not Active |  | inactive |  | Not Active | inactive |  |  |  |  |  | 
Cc1cc(O)cc(C)c1C[C@H](N)C(=O)N[C@@H]1CCNc2ccc(CC3CCCCC3)cc21 | inactive | 97 nM | 79 | 57% | 2.6 nM | 0.043 nM | 6.2 nM | 3.4 nM | Not Active |  | 36% |  |  | inactive |  |  |  |  |  | 
Cc1cc(O)cc(C)c1C[C@H](N)C(=O)N[C@@H]1CCNc2ccc(CC3CCc4ccccc43)cc21 (mixture of isomers) |  | 180 nM |  | 16% | 9 nM | 0.05 nM | 19 nM | 6.8 nM | Not Active |  | 52% |  |  |  |  |  |  |  |  | 
Cc1cc(O)cc(C)c1C[C@H](N)C(=O)N[C@@H]1CCNc2ccc(Cc3cccc4ccccc34)cc21 | 15% |  |  | 93% |  |  |  |  |  |  |  |  |  |  |  |  |  |  |  | 
Cc1cc(O)cc(C)c1C[C@H](N)C(=O)N[C@@H]1CCNc2ccc(CC3Cc4ccccc4C3)cc21 | inactive |  | 26 | 86% |  |  |  |  |  |  | 38% |  | Not Active | inactive |  |  |  |  |  | 
Cc1cc(O)cc(C)c1C[C@H](N)C(=O)N[C@@H]1CCNc2ccc(Cc3ccccc3)cc21 |  |  |  |  |  |  |  |  |  |  |  |  |  |  |  |  |  |  |  | >1 h
